Only some compounds are listed: those with a hit (about 3.3% of all), similar ones and a draw of the others.
SIAE inh: inhibitors of human sialic acid acetylesterase SIAE; Q9HAT2; inhibition, % at 9.66 µM; SIAE FP-Rh probe binding, fluorescence polarization; hit rate 0.69% among 370,000;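 active = inhibition above a cutoff: mean of compounds within the control limits plus 3 SD of those, cut at about 17% in these data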
PRMT1 FP inh: blocks human protein arginine methyltransferase 1 | Q99873 | recombinant PRMT1, activity-based probe fluorescence polarization | inhibition, % at 2.79 µM | hit rate 1.3% among 370,000 | AID 652257;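 active = inhibition above about 21% made by adding two undisclosed values, limit read from the data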
mABHD4 FP: ABHD4 (mouse) inhibition, primary FP screen. Q8VD66. purified mABHD4, FP-Rh probe fluorescence polarization. inhibition, % at 8.92 µM. hit rate 0.54% among 370,000. AID 720543;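 active = inhibition exceeding the mean over every tested compound plus 3 SD, cut at about 30% in these data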
Target sequence (Q8VD66 whole entry, looked up): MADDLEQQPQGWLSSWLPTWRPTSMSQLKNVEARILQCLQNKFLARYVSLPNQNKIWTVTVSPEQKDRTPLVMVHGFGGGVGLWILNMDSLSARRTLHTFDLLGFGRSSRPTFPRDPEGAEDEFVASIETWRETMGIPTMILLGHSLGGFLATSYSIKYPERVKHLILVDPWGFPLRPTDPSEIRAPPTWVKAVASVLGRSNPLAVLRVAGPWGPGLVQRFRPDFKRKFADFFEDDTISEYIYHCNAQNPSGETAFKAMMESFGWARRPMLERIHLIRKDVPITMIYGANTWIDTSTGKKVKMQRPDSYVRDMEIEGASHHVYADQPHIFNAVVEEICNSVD
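Test system: mABHD4 protein; Read-out basis: % inhibition; Incubation: 45 min + 60 min at 25 °C; Repeats: single replicate; Technique: fluorescence polarization with parallel and perpendicular emission, 525/598 nm; Compound: 8.92 µM, single dose; Benchmarks: full inhibition S159A mutant plus DMSO, zero as sample-well median.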
rCAG binder: r(CAG) repeat RNA binding | TO-PRO-1 dye displacement fluorescence | inhibition, % at 3 µM | hit rate 1.3% among 370,000 | AID 651821;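 active = inhibition above the plate cutoff, the mean of all test compounds on that plate plus 3 SD, cut at about 35% in these data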;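 also: higher means more dye released from RNA so lower well fluorescence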
TCR CD3 inh: blocks the human TCR-CD3 interaction; inhibition, % at 9.4 µM; TAMRA-labeled TCR probe fluorescence, biochemical; hit rate 0.37% among 360,000; AID 651800; in the data active = inhibition above about 19%;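 also: recombinant mutant TCR 2C K166C tagged with TAMRA read by polarization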
A number is an active result; ! = a repeat was not active.

`COCCCNC(=O)C[C@H]1C[C@@]2(C(=O)OC)C(=C[C@H](COCc3ccccc3)O[C@@H]2C)N(Cc2ccc(Cl)cc2Cl)C1=O` gave SIAE inh inactive, PRMT1 FP inh inactive, mABHD4 FP inactive and rCAG binder inactive.
For Cc1ccc(C2=NN=C(NC(=O)CSc3nc(C)cc(C)n3)SC2)cc1 the results were SIAE inh inactive, PRMT1 FP inh 91, mABHD4 FP inactive, rCAG binder inactive and TCR CD3 inh inactive.
`CN(Cc1ccccc1)C(=O)OCc1cn(Cc2cc(F)ccc2F)nn1` gave SIAE inh inactive, PRMT1 FP inh inactive, mABHD4 FP inactive and rCAG binder inactive.
Screening C#CCCN([C@@H](CC(C)C)C(=O)OC)S(=O)(=O)c1ccccc1Br returned SIAE inh inactive, PRMT1 FP inh inactive, mABHD4 FP inactive and rCAG binder inactive.
For O=C(Nc1cccc2ccccc12)OC[C@@H]1CSCCS(=O)(=O)N1 the results were SIAE inh inactive, PRMT1 FP inh inactive, mABHD4 FP inactive, rCAG binder inactive and TCR CD3 inh inactive.
For CCCCN(C)CCn1c(=S)[nH]c2ccc(N3CCOCC3)cc2c1=O the results were SIAE inh inactive, PRMT1 FP inh 24, mABHD4 FP inactive, rCAG binder inactive and TCR CD3 inh inactive.
`CC[C@@H](CCCCCC#N)CCC(=O)N(c1ccccc1)c1ccccc1` gave SIAE inh inactive, PRMT1 FP inh inactive, mABHD4 FP inactive and rCAG binder inactive.
For Cc1ccc(-c2csc(/C(C#N)=C(\O)CCl)n2)cc1 the results were SIAE inh inactive, PRMT1 FP inh inactive, mABHD4 FP inactive, rCAG binder 35 and TCR CD3 inh inactive.
Screening CCN1CCCCC(NC(=O)c2ccccc2)C1=O (stereo unspecified) returned SIAE inh inactive, PRMT1 FP inh inactive, mABHD4 FP inactive and rCAG binder inactive.
C=Cc1ccc(C(=O)Nc2nnc(-c3cccnc3)s2)cc1 was read as SIAE inh inactive, PRMT1 FP inh inactive, mABHD4 FP inactive and rCAG binder inactive.
COc1ccc(-c2cc(C(=O)Nc3cc(OC)cc(C(=O)Nc4cccc(C(F)(F)F)c4)c3)[nH]n2)cc1 was read as SIAE inh inactive, PRMT1 FP inh inactive, mABHD4 FP inactive, rCAG binder inactive and TCR CD3 inh 68.3!.
Screening COC(=O)c1cccc(NC(=O)/C(=C\c2ccco2)NC(=O)c2ccco2)c1 returned SIAE inh inactive, PRMT1 FP inh 24.6, mABHD4 FP inactive, rCAG binder inactive and TCR CD3 inh inactive.
For Cc1cccc(N/C=C/c2onc(C)c2[N+](=O)[O-])c1 the results were SIAE inh inactive, PRMT1 FP inh inactive, mABHD4 FP inactive, rCAG binder inactive and TCR CD3 inh inactive.
Screening Cc1ccc(S(=O)(=O)c2ccc([N+](=O)[O-])o2)cc1 returned SIAE inh inactive, PRMT1 FP inh 76, mABHD4 FP inactive, rCAG binder inactive and TCR CD3 inh inactive.
CC(=O)/C=C/n1c(=S)oc2ccccc21 was read as SIAE inh inactive, PRMT1 FP inh 23, mABHD4 FP inactive, rCAG binder inactive and TCR CD3 inh inactive.
For Cc1ccc(S(=O)(=O)N2C(c3ccc(Cl)c(Cl)c3)CC=C(C(=O)O)C2c2cccc(Cl)c2)cc1 (stereo unspecified) the results were SIAE inh inactive, PRMT1 FP inh inactive, mABHD4 FP inactive, rCAG binder inactive and TCR CD3 inh inactive.
For C[C@@H]1C(=O)N2N=Cc3ccccc3[C@H]2N2N=Cc3ccccc3[C@@H]12 the results were SIAE inh inactive, PRMT1 FP inh inactive, mABHD4 FP inactive and rCAG binder inactive.
CCOc1cc(C2NC(=S)NC(C)=C2C(=O)Nc2ccccc2)ccc1O (stereo unspecified) was read as SIAE inh inactive, PRMT1 FP inh 22, mABHD4 FP inactive, rCAG binder inactive and TCR CD3 inh inactive.
C[C@H](NC(=O)OCc1ccccc1)P(=O)(O)O was read as SIAE inh inactive, PRMT1 FP inh inactive, mABHD4 FP inactive and rCAG binder inactive.
`COC(=O)[C@]12C[C@H](CC(=O)NCC3CCCCC3)C(=O)N(Cc3ccco3)C1=C[C@H](C1CCCC1)O[C@@H]2C` gave SIAE inh inactive, PRMT1 FP inh inactive, mABHD4 FP inactive and rCAG binder inactive.
Cc1cc(C)nc(Nc2nc(=O)c3ccccc3s2)n1 was read as SIAE inh inactive, PRMT1 FP inh 44, mABHD4 FP inactive, rCAG binder inactive and TCR CD3 inh inactive.

From PubChem BioAssay
